The subject of data set [1] is Trypanosoma cruzi. Description: Antitrypanosomal activity against trypomastigotes of Trypanosoma cruzi Tulahuen infected immunosuppressed Swiss mouse assessed as level of parasite in blood at 20 mg/kg, po administered 8 day after post infection qd for 20 days measured after 3 cycles of immunosuppression. The data set is classed as functional, organism-based. Also on record: dose 20 mg/kg.

In data set [2] the test system is Trypanosoma cruzi. The data set is described as follows: Antitrypanosomal activity against trypomastigotes of Trypanosoma cruzi Tulahuen infected in Swiss mouse model of chagas disease assessed as decrease in parasite level in blood at 100 mg/kg, po administered 8 day after post infection qd for 20 days. In kind it is functional. On the set-up: scale not given: the % may be the effect or the level left.

In data set [3] the test system is Trypanosoma cruzi. Description: Antitrypanosomal activity against trypomastigotes of Trypanosoma cruzi Tulahuen infected immunosuppressed Swiss mouse assessed as level of parasite in blood at 100 mg/kg, po administered 8 day after post infection qd for 20 days measured after 3 cycles of immunosuppression. In kind it is functional, organism-based. Also on record: dose 100 mg/kg.

The subject of data set [4] is Trypanosoma cruzi. The data set is described as follows: Antitrypanosomal activity against trypomastigotes of Trypanosoma cruzi Tulahuen infected in Swiss mouse model of chagas disease assessed as increase in host survival at 100 mg/kg, po administered 8 day after post infection qd for 20 days. In kind it is functional, organism-based. On the set-up: dose 100 mg/kg.

Data set [5] in a line: Plasma concentration in Swiss mouse at 20 mg/kg, po after 1 hr. The data set is classed as ADME, organism-based. Also on record: dose 20 mg/kg, route oral. An outline of the steps: (§1)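 Nonfasted male Swiss outbred mice (23.8–39.9 g), fed throughout. Dosed by oral gavage as solution or suspension in aqueous vehicle. Plasma assayed by LC-MS against blank-plasma standards after acetonitrile precipitation; LLOQ 0.001–0.015 μM.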

The test system of data set [6] is Trypanosoma cruzi. The data set is described as follows: Antitrypanosomal activity against trypomastigotes of Trypanosoma cruzi Tulahuen expressing the beta- galactosidase gene infected rat L6 cells after 96 hrs. The data set is classed as functional, organism-based. The note with it: L6, 96 h. The method, boiled down: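 Tulahuén trypomastigotes expressing β-galactosidase, maintained by serial passage in L6 cells. L6 cells seeded and left 24 h at 37 °C, 5% CO2, then infected at MOI 3 for 48 h. Compound exposure 96 h, benznidazole control. CPRG with 0.3% Nonidet P-40 added, absorbance at 530 nm after 4−6 h. IC50 taken from % inhibition curve; mean of at least two assays.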

The nature of data set [7]: Plasma concentration in Swiss mouse at 20 mg/kg, po after 8 hrs. On the set-up: dose 20 mg/kg, route oral. The data set is classed as ADME, organism-based. An outline of the steps: as §1
For data set [8], the target named is CYP3A4/5 (Homo sapiens, UniProt P08684+P20815). The data set is described as follows: Inhibition of […] in human liver microsomes at 20 uM. In kind it is ADME, Microsome. (Liver microsomes are a subcellular fraction often used to study metabolism.)
Data set [9] deals with Trypanosoma cruzi. Description: Antitrypanosomal activity against trypomastigotes of Trypanosoma cruzi Tulahuen infected in Swiss mouse model of chagas disease assessed as increase of host survival at 100 mg/kg, ip administered 8 days after post infection qd for 5 days. In kind it is functional, organism-based. Also on record: dose 100 mg/kg. The method, boiled down: (§2)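 Female outbred Swiss mice, about 8 weeks old, infected ip with Tulahuén parasites; five mice per group. Daily dosing starts day 8 post-infection. Oral doses given by gavage in HPMC vehicle (0.5% HPMC, 0.4% Tween 80, 0.5% benzyl alcohol); ip doses in PBS with 0.4% Tween 80 and 10% PEG400. Tail-prick blood taken days 8, 9, 12, 14, 16, 19 and 27 post-infection, red cells lysed, and live trypomastigotes counted by hemocytometer. % efficacy = (vehicle mean − treated mean)/vehicle mean × 100. Survival recorded as surviving/infected-and-treated.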

Data set [10] relates to Trypanosoma cruzi. The data set is described as follows: Antitrypanosomal activity against trypomastigotes of Trypanosoma cruzi Tulahuen infected in Swiss mouse model of chagas disease assessed as decrease in parasite level in blood at 100 mg/kg, ip administered 8 days after post infection qd for 5 days. The data set is classed as functional. The conditions noted are these: route intraperitoneal. On the set-up: scale not given: the % may be the effect or the level left. An outline of the steps:
as §2

Data set [11] in a line: Plasma concentration in Swiss mouse at 50 mg/kg, po after 24 hrs. The data set is classed as ADME, organism-based. On the set-up: dose 50 mg/kg, route oral. The method, boiled down:
as §1

In data set [12] the test system is Trypanosoma cruzi. Description: Antitrypanosomal activity against trypomastigotes of Trypanosoma cruzi Tulahuen infected immunosuppressed Swiss mouse assessed as level of parasite in blood at 20 mg/kg, po administered after 2 cycles of immunosuppression qd for 10 days. On the set-up: dose 20 mg/kg. The data set is classed as functional, organism-based. An outline of the steps:
(§3)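 Female Swiss mice infected ip with Tulahuén parasites; oral gavage dosing in HPMC vehicle, daily from day 8 post-infection. Dosing is followed by 10 days without compound. If blood is then parasite-free, mice receive cyclophosphamide ip 50 mg/kg/day, up to three cycles (4 days on, 3 rest). Parasitemia counted in tail-prick blood by hemocytometer.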

The subject of data set [13] is Trypanosoma cruzi. Description: Antitrypanosomal activity against trypomastigotes of Trypanosoma cruzi Tulahuen infected in Swiss mouse model of chagas disease assessed as decrease in parasite level in blood at 20 mg/kg, po administered 8 day after post infection qd for 20 days. In kind it is functional. Also on record: scale not given: the % may be the effect or the level left. An outline of the steps: as §2

In data set [14] the test system is Trypanosoma cruzi. The data set is described as follows: Antitrypanosomal activity against trypomastigotes of Trypanosoma cruzi Tulahuen infected in Swiss mouse model of chagas disease assessed as increase of host survival at 10 mg/kg, po administered 8 days after post infection qd for 5 days. The data set is classed as functional, organism-based. On the set-up: dose 10 mg/kg. An outline of the steps:
as §2

For data set [15], the system named is Trypanosoma cruzi. Description: Antitrypanosomal activity against trypomastigotes of Trypanosoma cruzi Tulahuen infected in Swiss mouse model of chagas disease assessed as level of parasite in blood at 20 mg/kg, po qd for 20 days measured after 30 day. Also on record: dose 20 mg/kg. The data set is classed as functional, organism-based. The method, boiled down: as §3

The subject of data set [16] is Trypanosoma cruzi. The data set is described as follows: Antitrypanosomal activity against trypomastigotes of Trypanosoma cruzi Tulahuen infected in Swiss mouse model of chagas disease assessed as decrease in parasite level in blood at 10 mg/kg, ip administered 8 days after post infection qd for 5 days. The data set is classed as functional. Also on record: scale not given: the % may be the effect or the level left. The note with it: route intraperitoneal. An outline of the steps: as §2

Data set [17] relates to Trypanosoma cruzi. The data set is described as follows: Antitrypanosomal activity against trypomastigotes of Trypanosoma cruzi Tulahuen infected in Swiss mouse model of chagas disease assessed as decrease in parasite level in blood at 50 mg/kg, po administered 8 days after post infection qd for 5 days. In kind it is functional. Also on record: scale not given: the % may be the effect or the level left. The method, boiled down: as §2

Data set [18] can be described thus: Plasma concentration in Swiss mouse at 50 mg/kg, po after 8 hrs. The data set is classed as ADME, organism-based. Also on record: dose 50 mg/kg, route oral. An outline of the steps:
as §1

Data set [19] is described as follows: Plasma concentration in Swiss mouse at 50 mg/kg, po after 1 hr. The data set is classed as ADME, organism-based. Also on record: dose 50 mg/kg, route oral. An outline of the steps:
as §1

For data set [20], the system named is Trypanosoma cruzi. The data set is described as follows: Antitrypanosomal activity against trypomastigotes of Trypanosoma cruzi Tulahuen infected in Swiss mouse model of chagas disease assessed as decrease in parasite level in blood at 2 mg/kg, po administered 8 days after post infection qd for 5 days. Also on record: scale not given: the % may be the effect or the level left.

The subject of data set [21] is Trypanosoma cruzi. The data set is described as follows: Antitrypanosomal activity against trypomastigotes of Trypanosoma cruzi Tulahuen infected in Swiss mouse model of chagas disease assessed as increase of host survival at 2 mg/kg, po administered 8 days after post infection qd for 5 days. The data set is classed as functional, organism-based. Also on record: dose 2 mg/kg. An outline of the steps:
as §2

Data set [22] can be described thus: Kinetic solubility of the compound at pH 6.5 by nephelometric analysis. The data set is classed as physicochemical. The conditions noted are these: buffer, read-out: Kinetic_solubility.

This note sets out measurements from ChEMBL document CHEMBL2057177, “Analogues of fenarimol are potent inhibitors of Trypanosoma cruzi and are efficacious in a murine model of Chagas disease” (J Med Chem, 2012).

In general, IC50 refers to the concentration needed to halve the response being measured. As a reminder, the inhibition is the change of the read-out against control, counted positive when it falls.

Molecules are shown by their SMILES. Converted amounts (≈) assume the structure as drawn. The source made the active and inactive calls. The rule behind the calls is not given here.

As to `O=C(Cn1ccnc1[N+](=O)[O-])NCc1ccccc1` [BENZNIDAZOLE], the result in data set [1], in [3] and in data set [4] was Active. Besides, the Activity in data set [2] is over 99%.
With `OC(c1ccc(Cl)cc1)(c1cncnc1)c1ccccc1Cl` (stereo not given) [FENARIMOL], the concentration at 1 h in [5] came out at 2.1 µM. Besides, in data set [6], half-maximal inhibition (IC50) was put at 350 nM. This compound had a concentration at 8 h in data set [7] of 0.08 µM. Further, 20 µM produced 66% inhibition in data set [8]. In addition, in data set [9], the outcome was Active. In addition, in data set [10], the Activity was 80%.
The compound `CC[C@@H]([C@H](C)O)n1ncn(-c2ccc(N3CCN(c4ccc(OC[C@@H]5CO[C@@](Cn6cncn6)(c6ccc(F)cc6F)C5)cc4)CC3)cc2)c1=O` [POSACONAZOLE] returned a concentration at 24 h in [11] of 3.8 µM. The outcome in [12] was inactive. Further, the Activity in data set [13] is given as over 99%; in data set [16], 100%; in [17] it was 100%; in [20], 100%. Moreover, the result in data set [14], in data set [15] and in data set [21] was Active. In addition, the results for the concentration at 1 h in data set [5] and in data set [19] were 6.3 µM and 6.4 µM, respectively. The concentration at 8 h in data set [7] worked out at 13.6 µM; in data set [18] it was 11.1 µM. For the same compound, the inhibition at 20 µM in data set [8] stood at 98%. Further, in data set [22], the solubility kinetic was 3.1 µg/mL (≈ 4.42 µM).
